Source: PubChem
A selection: hits, their analogues and other compounds. The true share with any hit is near 1.4%.
DAGLB inhibitor – blocks human DAGLB lipase activity; Q8NCG7; HEK293T DAGLB membrane lysate, EnzChek fluorogenic substrate; inhibition, % at 5.17 µM; 0.059% of 340,000 active; in the data active means inhibition above about 34%;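 further: 0% = enzyme with vehicle and 100% = wells lacking enzyme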
HTR5A ag ctr – activates human HTR5A in OPRM1-OPRD1 agonist counter-screen; HTR5A agonist assay, luminescence, cell-based; 0.61% of 340,000 active; P47898; activation, % at 9.3 µM; in the data active means activation mostly above about 9.5%, no sharp cut-off; inactive means mostly below about 7.6%;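 further: 0% = cells with vehicle only and 100% = reference agonist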
Target sequence (P47898 whole entry, looked up): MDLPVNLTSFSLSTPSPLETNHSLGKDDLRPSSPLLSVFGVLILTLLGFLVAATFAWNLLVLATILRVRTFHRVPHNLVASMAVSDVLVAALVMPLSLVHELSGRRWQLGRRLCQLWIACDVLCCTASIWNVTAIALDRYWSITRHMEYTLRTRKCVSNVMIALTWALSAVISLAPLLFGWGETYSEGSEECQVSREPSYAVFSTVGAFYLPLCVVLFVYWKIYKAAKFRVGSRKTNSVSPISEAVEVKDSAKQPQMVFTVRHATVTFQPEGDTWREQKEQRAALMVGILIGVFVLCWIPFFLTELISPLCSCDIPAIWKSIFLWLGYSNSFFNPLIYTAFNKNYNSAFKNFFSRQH
MOR-DOR ag – OPRM1-OPRD1 heterodimerization agonism; P35372+P41143; cells, luminescence; activation, % at 9.3 µM; 0.3% of 340,000 active; AID 504326; in the data active means activation above about 18%;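 further: 0% = vehicle-treated cells and 100% = reference agonist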
OPRM1-OPRD1 inv – inverse agonist of human OPRM1-OPRD1 heterodimerization; P35372+P41143; cell-based MOR-DOR heterodimer luminescence, inverse agonism; inhibition, % at 9.3 µM; 0.21% of 340,000 active; in the data active means inhibition above about 22%, passing the limit was not always enough;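 further: 0% = cells with DMSO and 100% = wells without cells with DMSO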
Arr AP2 block – human beta-arrestin and AP2 interaction inhibition; FITC-arrestin peptide / GST-AP2 beads, flow cytometry; AP2 beta2 appendage carries R879A mutation; inhibition, % at 10 µM; 0.31% of 340,000 active; AID 504490;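 active means inhibition above a set limit, near 3 SD of compounds lacking own fluorescence, cut at about 54% in these data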;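 further: plate controls were DMSO wells for no effect and 5 µM unlabelled arrestin peptide for full effect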
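Assay system: GST-AP2 R879A bound to glutathione beads, E. coli-expressed; Medium: PBS with 0.05% Tween 20 and 0.1% BSA; Also added: fluorescein-tagged arrestin peptide at 50 nM final; Timing: 12 min plus 1 h, RT; Measured by: flow cytometry, FL1 (488/535 nm); Evaluation: percent drop in bead-associated FITC signal.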
HTR5A inv ag – inverse agonist of human HTR5A in OPRM1-OPRD1 counter-screen. P47898. HTR5A cell line, luminescence, inverse agonism. inhibition, % at 9.3 µM. 0.083% of 340,000 active. AID 504634; in the data active means inhibition mostly above about 23%, no sharp cut-off; inactive means mostly below about 18%;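 further: 0% = cells with DMSO and 100% = no-cell wells with DMSO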
The depositor's hits bear a star; i = inactive; . = not tested or not shown.

SMILES	DAGLB inhibitor	HTR5A ag ctr	MOR-DOR ag	OPRM1-OPRD1 inv	Arr AP2 block	HTR5A inv ag
O=C(Nc1ccc(F)c(Cl)c1)Nc1cnccn1	-1	-5	-3	14	17	12
COc1ccc(C)cc1NC(=O)NNC(=O)C1CCC(C(C)(C)C)CC1 (stereo unspecified)	-14	13*	6	-32	-15	-37
C[C@H](CO)N1C[C@H](C)[C@@H](CN(C)Cc2ccc(F)cc2)Oc2ncc(Br)cc2C1=O	4	.	.	.	.	.
Cn1nc(C(=O)NCC(=O)Nc2ccc(F)c(F)c2)ccc1=O	0	.	.	.	.	.
CCOc1ccccc1-n1nnnc1SCC(=O)N(C)C1CCS(=O)(=O)C1 (stereo unspecified)	1	.	.	.	.	.
CC(C)n1c(N2CCN(C(=O)NCc3ccccc3)CC2)nc2ccccc21	1	10*	-2	9	2	-34
Cn1c(SCC(=O)c2ccccc2)nc2cccnc21	-2	9.7*	2	-11	6	12
Cc1cc([N+](=O)[O-])ccc1NC(=O)c1csc(C)c1C	-1	13*	0	1	1	-1
COC(=O)C1=C(O)/C(=C\c2ccc(CNC(=O)C(=O)Nc3ccc(C)cc3)o2)N=C1C	9	-6	0	-1	8	13
CC(C)Cn1c(N)c(C(=O)COC(=O)c2cc3ccccc3cc2O)c(=O)n(C)c1=O	-7	4	2	-9	0	-19
CCn1c(SCC(=O)Nc2sccc2C(N)=O)nnc1C1CC1	0	13*	-1	4	-4	-31
Cc1ccc(NC(=S)NCCO)c(C)c1	-2	12*	-2	10	3	14
Cc1ccc(N=c2c([N+](=O)[O-])nn(-c3ccccc3)n2O)c(C)c1	2	11*	7	-37	36	-15
COc1ccccc1NC(=O)CS(=O)(=O)c1cccc2nsnc12	1	12*	-2	9	0	34
COc1ccccc1CN=C1NC(=O)C(CC(=O)Nc2ccc(C(C)=O)cc2)S1 (stereo unspecified)	0	13*	0	-2	15	8
Cc1oc2c(c1C(=O)c1ccc(Cl)cc1)C(=O)C(=O)c1ccccc1-2	2	0	3	-17	19	0
COc1ccc(C(C(=O)NC2CCCCC2)N(C(=O)CCl)c2cccc(Cl)c2)cc1 (stereo unspecified)	15	86*	94*	i	1	-107
CCOC(=O)C(=O)Nc1cc(C)nn1-c1nc2ccccc2[nH]1	2	3	2	-11	21	-8
O=C(NCc1ccc2c(c1)OCO2)c1cc(-c2ccccc2Cl)on1	-17	0	0	-2	-4	-15
C=CCOc1ccccc1CN(C(=O)CCl)c1ccc2c(c1)OCO2	7	53*	45*	-240	-3	-142
Cc1cc2[nH]c3c(c[n+](C)c4ccccc34)c2cc1C	4	-4	15	-98	-16	10
Cc1cccc(-c2cc(C(=O)Nc3ccncc3)c3ccccc3n2)c1	2	12*	21*	-118	-4	-43
O=C(CNC(=O)N1CC(=O)Nc2ccccc21)Nc1ccc(Cl)cc1Cl	0	.	.	.	.	.
O=[N+]([O-])c1ccc(COc2cccc(CN3CCCCC3)c2)cc1	1	-4	1	-4	-8	13
CN(C1CCS(=O)(=O)C1)S(=O)(=O)c1ccccc1[N+](=O)[O-] (stereo unspecified)	1	11*	0	1	6	-31
SMILES	DAGLB inhibitor	HTR5A ag ctr	MOR-DOR ag	OPRM1-OPRD1 inv	Arr AP2 block	HTR5A inv ag
C[C@H](CO)N1C[C@H](C)[C@@H](CN(C)Cc2ccccc2C(=O)O)OCc2cnnn2CCCC1=O	-4	.	.	.	.	.
Cn1c(CN2CCCCC2)nc2cc(NC(=O)c3ccc(F)cc3)ccc21	0	9.2*	0	2	0	-15
CCN1CCN(Cc2ccc(NC(=O)c3cc(NC(=O)c4cnn(-c5ccccc5)c4N)cc(OC)c3)cc2C(F)(F)F)CC1	2	12*	0	1	-6	-18
NC(=O)c1cccc(-c2cnc(N)c(C(=O)c3cccnc3)n2)c1	-2	-1	-3	18	14	3
CC(Oc1ccccc1F)C(=O)Nc1ccc2ccccc2c1 (stereo unspecified)	-13	11*	1	-5	24	-16
O=C(CCc1nc2ccccc2c(=O)[nH]1)Nc1ccccc1N1CCCCC1	3	.	.	.	.	.
COc1cc(C(=O)NC2CC(C)CC(C)(C)C2)cc(OC)c1OC (stereo unspecified)	-5	.	.	.	.	.
C[C@H]1CNC(=O)c2c(C(=O)Nc3ccc(CNC(=O)OC(C)(C)C)cc3)ncn21	-2	.	.	.	.	.
